Data from ChEMBL document CHEMBL2203225, “Dehydrozingerone, a structural analogue of curcumin, induces cell-cycle arrest at the G2/M phase and accumulates intracellular ROS in HT-29 human colon cancer cells” (J Nat Prod, 2012).
Active and inactive are the calls of the source. The rule behind the calls is not given here.

Assays:
HT-29 [1] = experiment: Cytotoxicity against human HT-29 cells assessed as dead cells at GI70 concentration after 72 hrs by WST-8 assay; type: functional
How it was run: (§1)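 HT-29 colon cancer cells grown in DMEM with 10% FBS, 2 mM glutamine, penicillin and streptomycin at 37 °C, 5% CO2. Cells exposed to compound or vehicle (0.1% DMSO) for 72 h. Live and dead cells were counted by ViaCount staining on a Guava EasyCyte Plus flow cytometer, and percent dead cells was calculated. Mean ± SD, n = 3.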

HT-29 [2] = experiment: Cytotoxicity against human HT-29 cells assessed as dead cells at > 31.3 uM after 72 hrs by […]; type: functional; how it was run: as §1
HT-29 [3] = experiment: Cytotoxicity against human HT-29 cells assessed as growth inhibition after 72 hrs by WST-8 assay; type: functional
How it was run: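 Viability read by WST-8 (Cell Counting Kit-8) after 72 h incubation of HT-29 cells with compound. Cells cultured in DMEM with 10% FBS at 37 °C, 5% CO₂. Means ± SD, n = 3.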

HT-29 [4] = experiment: Cell cycle arrest in human HT-29 cells assessed as accumulation at G2/M phase at 250 uM after 24 hrs by propidium iodide based FACS flow cytometry; type: functional
How it was run: (§2)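 HT-29 cells exposed 24 h to 125, 250 or 500 μM, with 0.1% DMSO as vehicle control. Permeabilized with 0.1% Triton X-100, stained with 100 μg/mL PI and analysed by FACSCalibur for G1/S/G2/M percentages. Means ± SD, n = 3; significance tested against DMSO control.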

WI-38 [5] = experiment: Cytotoxicity against human WI38 cells assessed as growth inhibition after 72 hrs by WST-8 assay; type: cell-based; conditions: wi-38, 72 h
WI-38 [6] = experiment: Cell cycle arrest in human WI38 cells assessed as ROS-stimulated accumulation at G2/M phase at 250 uM after 24 hrs by propidium iodide based FACS flow cytometry in presence of N-acetyl-L-cysteine; conditions: wi-38, 24 h
HCT-15 [7] = experiment: Cell cycle arrest in human HCT15 cells assessed as ROS-stimulated accumulation at G2/M phase after 24 hrs by propidium iodide based FACS flow cytometry in presence of alpha-tocopherol; type: functional
HCT-15 [8] = experiment: Cell cycle arrest in human HCT15 cells assessed as ROS-stimulated accumulation at G2/M phase after 24 hrs by propidium iodide based FACS flow cytometry in presence of L-ascorbic acid; type: functional
HCT-15 [9] = experiment: Cell cycle arrest in human HCT15 cells assessed as ROS-stimulated accumulation at G2/M phase after 24 hrs by propidium iodide based FACS flow cytometry in presence of N-acetyl-L-cysteine; type: functional
HCT-116 [10] = experiment: Cell cycle arrest in human HCT116 cells assessed as ROS-stimulated accumulation at G2/M phase after 24 hrs by propidium iodide based FACS flow cytometry in presence of alpha-tocopherol; type: functional
HCT-116 [11] = experiment: Cell cycle arrest in human HCT116 cells assessed as ROS-stimulated accumulation at G2/M phase after 24 hrs by propidium iodide based FACS flow cytometry in presence of L-ascorbic acid; type: functional
HCT-116 [12] = experiment: Cell cycle arrest in human HCT116 cells assessed as ROS-stimulated accumulation at G2/M phase after 24 hrs by propidium iodide based FACS flow cytometry in presence of N-acetyl-L-cysteine; type: functional
HCT-15 [13] = experiment: Cytotoxicity against human HCT15 cells assessed as growth inhibition after 72 hrs by WST-8 assay; type: functional, cell-based
HCT-116 [14] = experiment: Cytotoxicity against human HCT116 cells assessed as growth inhibition after 72 hrs by WST-8 assay; type: functional, cell-based
HT-29 [15] = experiment: Cell cycle arrest in human HT-29 cells assessed as ROS-stimulated accumulation at G2/M phase at 125 to 500 uM after 24 hrs by propidium iodide based FACS flow cytometry in presence of N-acetyl-L-cysteine; type: functional
How it was run: (§3)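 HT-29 cells grown in DMEM with 10% FBS and 2 mM glutamine at 37 °C, 5% CO₂, treated 24 h, then permeabilized with 0.1% Triton X-100. Stained with 100 μg/mL propidium iodide and analysed for G1, S and G2/M fractions by FACSCalibur flow cytometry. Data are means ± SD, n = 3, versus 0.1% DMSO control.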

HT-29 [16] = experiment: Cell cycle arrest in human HT-29 cells assessed as ROS-stimulated increase in p21 at 250 to 500 uM after 24 hrs by Western blotting in presence of N-acetyl-L-cysteine; type: functional, cell-based
HT-29 [17] = experiment: Induction of ROS generation in human HT-29 cells at > 250 uM after 24 hrs by FACS flow cytometry; type: functional, cell-based
HT-29 [18] = experiment: Cell cycle arrest in human HT-29 cells transfected with p21 siRNA assessed as accumulation at G2/M phase at 500 uM after 24 hrs by propidium iodide based FACS flow cytometry; type: functional
How it was run: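 HT-29 cells transiently transfected for 24 h with 10 nM p21 or negative-control siRNA using Lipofectamine RNAiMAX, alongside 24 h exposure to 500 μM or 0.1% DMSO. Cells were PI-stained and cell-cycle phases quantified by flow cytometry. Means ± SD, n = 3, versus DMSO-treated control.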

HT-29 [19] = experiment: Upregulation of p21 gene expression in human HT-29 cells assessed as decrease in phosphorylated CDK1 at Thr161 at 500 uM after 24 hrs by Western blotting; type: functional, cell-based
How it was run: (§4)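 HT-29 cells treated 24 h or given 0.1% DMSO, then lysed in 50 mM Tris-HCl with 1% SDS and protease inhibitors. Blots were blocked in 5% skim milk/TBST for 1 h at RT and probed with primary antibody for 1 h at RT. Detection by ECL, with β-actin as loading control.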

HT-29 [20] = experiment: Upregulation of p21 gene expression in human HT-29 cells at > 250 uM after 24 hrs by Western blotting; type: functional, cell-based; how it was run: as §4
HT-29 [21] = experiment: Upregulation of Cyclin B gene expression in human HT-29 cells at 125 to 500 uM after 24 hrs by Western blotting; type: functional, cell-based; how it was run: as §4
HT-29 [22] = experiment: Upregulation of CDK1 gene expression in human HT-29 cells at 125 to 500 uM after 24 hrs by Western blotting; type: functional, cell-based; how it was run: as §4
HT-29 [23] = experiment: Cell cycle arrest in human HT-29 cells assessed as accumulation at G2/M phase at > 250 uM after 24 hrs by propidium iodide based FACS flow cytometry relative to control; type: functional; how it was run: as §2
HT-29 [24] = experiment: Cytotoxicity against human HT-29 cells assessed as dead cells at 1000 uM after 72 hrs by […]; type: functional; how it was run: as §1
HT-29 [25] = experiment: Cytotoxicity against human HT-29 cells assessed as dead cells at 500 uM after 72 hrs by […]; type: functional; how it was run: as §1
HT-29 [26] = experiment: Cell cycle arrest in human HT-29 cells assessed as ROS-stimulated accumulation at G2/M phase after 24 hrs by propidium iodide based FACS flow cytometry in presence of L-ascorbic acid; type: functional; how it was run: as §3
HT-29 [27] = experiment: Cell cycle arrest in human HT-29 cells assessed as ROS-stimulated accumulation at G2/M phase after 24 hrs by propidium iodide based FACS flow cytometry in presence of alpha-tocopherol; type: functional; how it was run: as §3
HT-29 [28] = experiment: Cell cycle arrest in human HT-29 cells assessed as ROS-stimulated accumulation at G2/M phase after 24 hrs by propidium iodide based FACS flow cytometry in presence of MnTBAP; type: functional; how it was run: as §3
HT-29 [29] = experiment: Cell cycle arrest in human HT-29 cells assessed as ROS-stimulated accumulation at G2/M phase after 24 hrs by propidium iodide based FACS flow cytometry in presence of PEG-penetreated catalase; type: functional; how it was run: as §3
HT-29 [30] = experiment: Cell cycle arrest in human HT-29 cells assessed as ROS-stimulated accumulation at G2/M phase after 24 hrs by propidium iodide based FACS flow cytometry in presence of SOD; type: functional; how it was run: as §3
HT-29 [31] = experiment: Cell cycle arrest in human HT-29 cells assessed as ROS-stimulated accumulation at G2/M phase at 62.5 to 250 uM after 24 hrs by propidium iodide based FACS flow cytometry

## COc1cc(/C=C/C(=O)CC(=O)/C=C/c2ccc(O)c(OC)c2)ccc1O [CURCUMIN]
HT-29 [1]
  Activity: 45%
HT-29 [2]
  Activity: 84%

## COc1cc(/C=C/C(C)=O)ccc1O [DEHYDROZINGERONE]
HT-29 [3]
  growth inhibition (GI): Active
HT-29 [4]
  Activity: Active
WI-38 [5]
  Activity: Toxic
WI-38 [6]
  Activity: Toxic
HCT-15 [7]
  Activity: Active
HCT-15 [8]
  Activity: Active
HCT-15 [9]
  Activity: inactive
HCT-116 [10]
  Activity: Active
HCT-116 [11]
  Activity: Active
HCT-116 [12]
  Activity: inactive
HCT-15 [13]
  growth inhibition (GI): Active
HCT-116 [14]
  growth inhibition (GI): Active
HT-29 [15]
  Activity: inactive
HT-29 [16]
  Activity: inactive
HT-29 [17]
  Activity: Active
HT-29 [18]
  Activity: inactive
HT-29 [19]
  Activity: Active
HT-29 [20]
  Activity: Active
HT-29 [21]
  Activity: inactive
HT-29 [22]
  Activity: inactive
HT-29 [23]
  fold change (FC): 2
HT-29 [1]
  Activity: 11%
HT-29 [24]
  Activity: 37%
HT-29 [25]
  Activity: 22%
HT-29 [26]
  Activity: Active
HT-29 [27]
  Activity: Active
HT-29 [28]
  Activity: Active
HT-29 [29]
  Activity: Active
HT-29 [30]
  Activity: Active
HT-29 [31]
  Activity: Active

## COc1ccc(/C=C/C(C)=O)cc1O
HT-29 [3]
  growth inhibition (GI): Active
HT-29 [17]
  Activity: Active
HT-29 [31]
  Activity: Active

## COc1cccc(/C=C/C(C)=O)c1O
HT-29 [3]
  growth inhibition (GI): Active
HT-29 [17]
  Activity: Active
HT-29 [31]
  Activity: Active
